Measured values taken from ChEMBL document CHEMBL1152997, “Prevalence of and molecular basis for tuberculosis drug resistance in the Republic of Georgia: validation of a QIAplex system for detection of drug resistance-related mutations” (2008).

What was measured:
Type in all cases: functional
[1] = tested on: Mycobacterium tuberculosis; experiment: Antimycobacterial activity against Mycobacterium tuberculosis clinical isolates from tuberculosis patient assessed as percent sensitive isolates at 0.2 ug/ml by absolute-concentration method
Outline: (§1)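 Consecutive clinical M. tuberculosis isolates (196), Tbilisi, Jan–Mar 2006, primary culture on Lowenstein-Jensen medium. Suspension adjusted to 1 McFarland in sterile saline. 0.2 ml was plated onto drug-containing solid medium: a 10-fold dilution series for the 2, 4 and 40 µg/ml media, and a 100-fold dilution for the 0.2 µg/ml medium. Incubation at 37°C, 5–10% CO2, 28 days.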

[2] = tested on: Mycobacterium tuberculosis; experiment: Antimycobacterial activity against Mycobacterium tuberculosis clinical isolates from tuberculosis patient assessed as percent specific isolates at 0.2 ug/ml by absolute-concentration method
[3] = tested on: Mycobacterium tuberculosis; experiment: Antimycobacterial activity against Mycobacterium tuberculosis clinical isolates from tuberculosis patient assessed as percent specific isolates at 4 ug/ml by absolute-concentration method
[4] = tested on: Mycobacterium tuberculosis; experiment: Antimycobacterial activity against Mycobacterium tuberculosis clinical isolates from tuberculosis patient assessed as percent sensitive isolates at 4 ug/ml by absolute-concentration method; outline: as §1
[5] = tested on: Mycobacterium tuberculosis; experiment: Antimycobacterial activity against Mycobacterium tuberculosis clinical isolates from tuberculosis patient assessed as percent sensitive isolates at 2 ug/ml by absolute-concentration method; outline: as §1
[6] = tested on: Mycobacterium tuberculosis; experiment: Antimycobacterial activity against Mycobacterium tuberculosis clinical isolates from tuberculosis patient assessed as percent specific isolates at 2 ug/ml by absolute-concentration method
[7] = tested on: Mycobacterium tuberculosis; experiment: Antimycobacterial activity against Mycobacterium tuberculosis clinical isolates from tuberculosis patient assessed as percent sensitive isolates at 40 ug/ml by absolute-concentration method; outline: as §1
[8] = tested on: Mycobacterium tuberculosis; experiment: Antimycobacterial activity against Mycobacterium tuberculosis clinical isolates from tuberculosis patient assessed as percent specific isolates at 40 ug/ml by absolute-concentration method

SMILES: NNC(=O)c1ccncc1 [ISONIAZID]
- Activity [1]: 85.4%
- Activity [2]: 96.1%

SMILES: CN[C@@H]1[C@H](O[C@H]2[C@H](O[C@H]3[C@H](O)[C@@H](O)[C@H](N=C(N)N)[C@@H](O)[C@@H]3N=C(N)N)O[C@@H](C)[C@]2(O)C=O)O[C@@H](CO)[C@H](O)[C@H]1O [STREPTOMYCIN]
- Activity [3]: 99.2%
- Activity [4]: 69.6%

SMILES: CC[C@@H](CO)NCCN[C@@H](CC)CO [ETHAMBUTOL]
- Activity [5]: 50%
- Activity [6]: 98.9%

SMILES: CO[C@H]1/C=C/O[C@@]2(C)Oc3c(C)c(O)c4c(O)c(c(/C=N/N5CCN(C)CC5)c(O)c4c3C2=O)NC(=O)/C(C)=C\C=C\[C@H](C)[C@H](O)[C@@H](C)[C@@H](O)[C@@H](C)[C@H](OC(C)=O)[C@@H]1C [RIFAMPIN]
- Activity [7]: 94.5%
- Activity [8]: 99.4%
